The source made the active and inactive calls. The rule behind the calls is not given here.
Assays:
[1] = Increase in insulin secretion in Sprague-Dawley rat pancreas assessed per Langerhans islet; format: functional
Summary of the method: (§1)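 Islets from male Sprague-Dawley rats (360–390 g) are digested with collagenase XI (2.5 mg/ml, HBSS, 35 min, 37 °C), purified on a Histopaque gradient and handpicked. They are pre-incubated 60 min at 37 °C, 5% CO2, in KRB with 8.3 mM glucose. Medium insulin is measured by ELISA in pg/islet/h (n = 6–12) against untreated basal.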

[2] = Lactone formation at pH 1 after 1 hr; details: buffer, pH 1, 1 h
[3] = Lactone formation at pH 1 after 4 hrs; details: buffer, pH 1, 4 h
Rattus norvegicus = species on record: Rattus norvegicus; assay: Increase in insulin secretion in Sprague-Dawley rat pancreatic Langerhans islets below 25 uM; format: functional; summary of the method: as §1
[4] = Increase in insulin secretion in Sprague-Dawley rat pancreas at 75 uM assessed per Langerhans islet; format: functional; summary of the method: as §1
[5] = Increase in insulin secretion in Sprague-Dawley rat pancreatic Langerhans islets at 25 uM; format: functional; summary of the method: as §1
[6] = Increase in insulin secretion in Sprague-Dawley rat pancreatic Langerhans islets at 200 uM; format: functional; summary of the method: as §1

Compound | Activity [1] [pg/h] | Lactone formation [2] [%] | Lactone formation [3] [%] | Activity (Rattus norvegicus) | Activity [4] [pg/h] | Activity [5] [%] | Activity [6] [%]
C[C@@H]([C@H](C)O)[C@H](N)C(=O)O | 45 | 10 | 32 | inactive | 100 | – | –
C[C@@H]([C@H](C)O)[C@H]1NC(=O)NC1=O | 100 | – | – | – | – | 120 | –
C[C@@H]([C@H](C)O)[C@@H]1NC(=O)NC1=O | 100 | – | – | – | – | – | –
CCOc1cc(CC(=O)N[C@@H](CC(C)C)c2ccccc2N2CCCCC2)ccc1C(=O)O [REPAGLINIDE] | 100 | – | – | – | – | – | 100

— ChEMBL document CHEMBL1155859, “Synthesis of hydantoin analogues of (2S,3R,4S)-4-hydroxyisoleucine with insulinotropic properties” (Bioorg Med Chem Lett, 2008)
